Measurements as given in EPA's CvTdb concentration-time database.

Legend:
Rat [1] = experiment: concentration in plasma after dosing; settings: dosed: Glyoxylic acid monohydrate, 50 mg/kg, iv, Female, Harlan Sprague Dawley
Rat [2] = experiment: concentration in plasma after dosing; settings: dosed: Glyoxylic acid monohydrate, 50 mg/kg, iv, Male, Harlan Sprague Dawley
Rat [3] = experiment: concentration in plasma after dosing; settings: 14 min; dosed: Glyoxylic acid monohydrate; 50 mg/kg; iv; Male; Harlan Sprague Dawley
Rat [4] = experiment: concentration in plasma after dosing; settings: dosed: Glyoxylic acid monohydrate, 50 mg/kg, iv, Female, Harlan Sprague Dawley; remark: listed apart in the source
Rat [5] = experiment: concentration in plasma after dosing; settings: dosed: Glyoxylic acid monohydrate, 50 mg/kg, iv, Female, Harlan Sprague Dawley; remark: listed apart in the source
Rat [6] = experiment: concentration in plasma after dosing; settings: 11 min; dosed: Glyoxylic acid monohydrate; 50 mg/kg; iv; Female; Harlan Sprague Dawley
Rat [7] = experiment: concentration in plasma after dosing; settings: dosed: Glyoxylic acid monohydrate, 50 mg/kg, iv, Female, Harlan Sprague Dawley; remark: listed apart in the source
Rat [8] = experiment: concentration in plasma after dosing; settings: 14 min; dosed: Glyoxylic acid monohydrate; 50 mg/kg; iv; Female; Harlan Sprague Dawley
Rat [9] = experiment: concentration in plasma after dosing; settings: dosed: Glyoxylic acid monohydrate, 50 mg/kg, iv, Female, Harlan Sprague Dawley; remark: listed apart in the source
Rat [10] = experiment: concentration in plasma after dosing; settings: dosed: Glyoxylic acid monohydrate, 50 mg/kg, iv, Female, Harlan Sprague Dawley; remark: listed apart in the source
Rat [11] = experiment: concentration in plasma after dosing; settings: dosed: Glyoxylic acid monohydrate, 50 mg/kg, iv, Female, Harlan Sprague Dawley; remark: listed apart in the source
Rat [12] = experiment: concentration in plasma after dosing; settings: dosed: Glyoxylic acid monohydrate, 50 mg/kg, iv, Female, Harlan Sprague Dawley; remark: listed apart in the source
Rat [13] = experiment: concentration in plasma after dosing; settings: dosed: Glyoxylic acid monohydrate, 50 mg/kg, iv, Female, Harlan Sprague Dawley; remark: listed apart in the source
Rat [14] = experiment: concentration in plasma after dosing; settings: dosed: Glyoxylic acid monohydrate, 50 mg/kg, iv, Male, Harlan Sprague Dawley; remark: listed apart in the source
Rat [15] = experiment: concentration in plasma after dosing; settings: dosed: Glyoxylic acid monohydrate, 50 mg/kg, iv, Female, Harlan Sprague Dawley; remark: listed apart in the source
Rat [16] = experiment: concentration in plasma after dosing; settings: dosed: Glyoxylic acid monohydrate, 50 mg/kg, iv, Female, Harlan Sprague Dawley; remark: listed apart in the source
Rat [17] = experiment: concentration in plasma after dosing; settings: dosed: Glyoxylic acid monohydrate, 50 mg/kg, iv, Female, Harlan Sprague Dawley; remark: listed apart in the source
Rat [18] = experiment: concentration in plasma after dosing; settings: dosed: Glyoxylic acid monohydrate, 50 mg/kg, iv, Harlan Sprague Dawley
Rat [19] = experiment: concentration in plasma after dosing; settings: 11 min; dosed: Glyoxylic acid monohydrate; 50 mg/kg; iv; Female; Harlan Sprague Dawley; remark: listed apart in the source
Rat [20] = experiment: concentration in plasma after dosing; settings: dosed: Glyoxylic acid monohydrate, 50 mg/kg, iv, Male, Harlan Sprague Dawley; remark: listed apart in the source
human [21] = experiment: concentration in blood after dosing; settings: dosed: phenacetin, 250 mg, iv, male
Procedure, shortened: (§1)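 A PubMed search, classifier screening and manual review identified published in vivo toxicokinetic studies, which together with two structured collections supplied concentration-versus-time and amount-versus-time points. Points were mostly digitised from plot screenshots with WebPlotDigitizer, otherwise copied from tables. Dose, route, subject details and medium were hand-curated from each paper, and sampling and analytical methods are those of the sources, often unreported.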

dog = experiment: concentration in plasma after dosing; settings: dosed: phenacetin, 1 mg/kg, iv, duration: 5 min, male, beagle
Procedure, shortened: as §1

human [22] = experiment: concentration in blood after dosing; settings: 40 min; dosed: phenacetin; 0.25 g; oral; male
Procedure, shortened: as §1

human [23] = experiment: concentration in blood after dosing; settings: dosed: phenacetin, 250 mg, iv, male; remark: listed apart in the source
Procedure, shortened: as §1

human [24] = experiment: concentration in blood after dosing; settings: dosed: phenacetin, 1 g, oral, male
Procedure, shortened: as §1

human [25] = experiment: concentration in blood after dosing; settings: dosed: phenacetin, 250 mg, iv, male; remark: listed apart in the source
Procedure, shortened: as §1

human [26] = experiment: concentration in blood after dosing; settings: dosed: phenacetin, 250 mg, iv, male; remark: listed apart in the source
Procedure, shortened: as §1

human [27] = experiment: concentration in blood after dosing; settings: dosed: phenacetin, male
Procedure, shortened: as §1

rat [28] = experiment: concentration in plasma after dosing; settings: dosed: phenacetin, oral
human [29] = experiment: concentration in blood after dosing; settings: dosed: phenacetin, 250 mg, iv, male; remark: listed apart in the source
Procedure, shortened: as §1

human [30] = experiment: concentration in blood after dosing; settings: dosed: phenacetin, 1 g, oral, male; remark: listed apart in the source
Procedure, shortened: as §1

O.O=CC(=O)O [Glyoxylic acid monohydrate]
Settings	concentration in plasma [ng/mL]
Rat [1], 0.3 h	5270
Rat [1], 5 min	26200
Rat [2], 0.3 h	6320
Rat [2], 5 min	34200
Rat [4], 5 min	28600
Rat [4], 22 min	3840
Rat [5], 0.5 h	3360
Rat [5], 8 min	14700
Rat [7], 0.5 h	2820
Rat [7], 8 min	16900
Rat [9], 8 min	17400
Rat [9], 22 min	4560
Rat [10], 0.5 h	3380
Rat [10], 11 min	12000
Rat [11], 8 min	15800
Rat [11], 22 min	3900
Rat [12], 0.5 h	2850
Rat [12], 8 min	15800
Rat [13], 0.3 h	3380
Rat [13], 2 min	70100
Rat [14], 0.3 h	5910
Rat [14], 2 min	92900
Rat [15], 2 min	99000
Rat [15], 14 min	6240
Rat [16], 5 min	27700
Rat [16], 22 min	3860
Rat [17], 0.5 h	2690
Rat [17], 11 min	10700
Rat [20], 2 min	66100
Rat [20], 14 min	5250

Settings	concentration in plasma [ng/mL]
Rat [3]	7680
Rat [6]	9560
Rat [8]	8370
Rat [19]	11600

concentration in plasma [ng/mL], Rat [18]
Settings	0.3 h	2 min	5 min	8 min	11 min	14 min	22 min
Female	4380	102000	24000	10100	11300	8040	3600
Male	4850	63200	29800	–	9000	8390	4090

CCOc1ccc(NC(C)=O)cc1 [phenacetin]
Settings	concentration in blood [ng/mL]	concentration in plasma [ng/mL]
dog, 0.2422 h	–	1250
dog, 0.3263 h	–	884
dog, 0.4969 h	–	529
dog, 1.165 h	–	136
dog, 1.67 h	–	63.4
dog, 2.162 h	–	32.4
dog, 3.172 h	–	13.5
human [21], 1 h	660	–
human [21], 1.5 h	500	–
human [21], 2 h	210	–
human [21], 3 h	80	–
human [21], 10 min	1860	–
human [21], 20 min	1080	–
human [21], 40 min	980	–
human [23], 1 h	640	–
human [23], 1.5 h	460	–
human [23], 2 h	430	–
human [23], 3 h	220	–
human [23], 10 min	2610	–
human [23], 20 min	1770	–
human [23], 40 min	940	–
human [24], 4 h	2120	–
human [24], 5 h	670	–
human [25], 1 h	1540	–
human [25], 1.5 h	1010	–
human [25], 2 h	690	–
human [25], 3 h	180	–
human [25], 10 min	3420	–
human [25], 20 min	2620	–
human [25], 40 min	1890	–
human [26], 1 h	740	–
human [26], 1.5 h	310	–
human [26], 2 h	190	–
human [26], 3 h	80	–
human [26], 10 min	2920	–
human [26], 20 min	1910	–
human [26], 40 min	1090	–
human [29], 1 h	920	–
human [29], 1.5 h	820	–
human [29], 2 h	590	–
human [29], 3 h	330	–
human [29], 4 h	150	–
human [29], 10 min	3060	–
human [29], 20 min	2090	–
human [29], 40 min	1180	–
human [30], 1 h	4600	–
human [30], 1.5 h	1220	–
human [30], 2 h	750	–
human [30], 3 h	360	–
human [30], 4 h	330	–
human [30], 5 h	190	–
human [30], 20 min	300	–
human [30], 40 min	4510	–

Settings	concentration in blood [ng/mL]
human [22]	230

Settings	concentration in blood [ng/mL]	concentration in plasma [µM]
human [27], 1 h, 0.25 g, oral	180	–
human [27], 1 h, 1 g, oral	2750	–
human [27], 1 h, 250 mg, iv	670	–
human [27], 1.5 h, 1 g, oral	3360	–
human [27], 1.5 h, 250 mg, iv	510	–
human [27], 2 h, 1 g, oral	1880	–
human [27], 2 h, 250 mg, iv	370	–
human [27], 3 h, 1 g, oral	820	–
human [27], 3 h, 250 mg, iv	240	–
human [27], 4 h, 1 g, oral	530	–
human [27], 4 h, 250 mg, iv	130	–
human [27], 5 h, 1 g, oral	410	–
human [27], 10 min, 250 mg, iv	2670	–
human [27], 20 min, 0.25 g, oral	340	–
human [27], 20 min, 250 mg, iv	1260	–
human [27], 40 min, 0.25 g, oral	310	–
human [27], 40 min, 250 mg, iv	910	–
rat [28], 0.25 h, 250 mg/kg, Wistar	–	129
rat [28], 0.5 h, 250 mg/kg, Wistar	–	105
rat [28], 1 h, 250 mg/kg, Wistar	–	92.6
rat [28], 2 h, 250 mg/kg, Wistar	–	11.5
rat [28], 3 h, 250 mg/kg, Wistar	–	1.59

rat [28], male, Sprague Dawley
Settings	concentration in plasma [ng/mL]
0.1117 h, 360 mg/kg	14500
0.193 h, 360 mg/kg	24300
0.249 h, 10 mg/kg	2910
0.2743 h, 360 mg/kg	30300
0.5079 h, 360 mg/kg	28500
0.772 h, 360 mg/kg	25500
0.9929 h, 10 mg/kg	193
1.006 h, 360 mg/kg	23900
1.524 h, 360 mg/kg	14300
1.985 h, 10 mg/kg	34.3
2.022 h, 360 mg/kg	11300
3.99 h, 10 mg/kg	12.9
4.033 h, 360 mg/kg	4510
5.995 h, 10 mg/kg	8.58
7.985 h, 10 mg/kg	8.58
8.005 h, 360 mg/kg	913
11.99 h, 360 mg/kg	171
268 s, 10 mg/kg	893
